Experimental data from ChEMBL document CHEMBL4725436, “Gibberellin JRA-003: A Selective Inhibitor of Nuclear Translocation of IKKα” (ACS Med Chem Lett, 2020).
pEC50, pIC50: −log10 of the molar value. Activity calls are given as the source filed them. No cut-off for these calls is given here.

Columns and labels:
[1] = Selectivity index, ratio of IC50 for human Hs888Lu cells to EC50 for human RC-K8 cells measured after 24 hrs by CellTiter-Glo luminescent assay; assay type: toxicity; details: Hs888Lu cells (IC50) versus RC-K8 cells (EC50)
How it was run: (§1)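 High-throughput viability screen of test agents across a panel of 22 cancerous and noncancerous human cell lines. Viability was read by CellTiter-Glo luminescence.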

[2] = target: T1, Inhibitor of nuclear factor kappa-B kinase subunit alpha (Homo sapiens) (UniProt O15111); experiment: Inhibition of IKK alpha nuclear translocation in human HEK-293T cells assessed as reduction in IKK alpha level in nucleus at 15 uM pretreated with compound for 1 hr followed by stimulation with IL-1 beta for 3 hrs by western blot analysis; assay type: subcellular
T1 sequence (whole entry): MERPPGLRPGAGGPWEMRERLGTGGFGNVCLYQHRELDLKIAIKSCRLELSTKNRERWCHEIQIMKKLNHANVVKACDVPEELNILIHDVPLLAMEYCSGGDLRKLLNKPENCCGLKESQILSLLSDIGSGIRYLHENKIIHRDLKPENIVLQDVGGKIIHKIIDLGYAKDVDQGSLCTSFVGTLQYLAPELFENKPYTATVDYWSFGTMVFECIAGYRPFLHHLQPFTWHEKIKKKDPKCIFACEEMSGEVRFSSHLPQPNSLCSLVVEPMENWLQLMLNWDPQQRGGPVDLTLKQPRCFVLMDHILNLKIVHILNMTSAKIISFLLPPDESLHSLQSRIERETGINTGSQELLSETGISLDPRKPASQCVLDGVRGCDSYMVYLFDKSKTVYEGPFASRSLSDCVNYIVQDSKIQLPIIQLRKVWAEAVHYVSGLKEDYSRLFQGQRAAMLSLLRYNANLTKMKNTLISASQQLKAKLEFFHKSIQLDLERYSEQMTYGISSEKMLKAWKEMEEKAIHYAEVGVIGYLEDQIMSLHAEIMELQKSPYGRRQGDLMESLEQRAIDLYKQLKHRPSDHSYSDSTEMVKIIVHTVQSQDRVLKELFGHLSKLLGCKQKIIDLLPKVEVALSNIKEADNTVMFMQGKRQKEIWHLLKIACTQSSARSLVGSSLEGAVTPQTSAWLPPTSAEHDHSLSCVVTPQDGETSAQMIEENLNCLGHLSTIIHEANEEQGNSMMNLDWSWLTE
How it was run: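 HEK 293T cells were pretreated with vehicle or test agent, then stimulated with IL-1β (or vehicle). Cells were lysed and nuclei separated, and the cytosolic and nuclear fractions were each probed for IKKα and IKKβ by Western blotting.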

[3] = Cytotoxicity against human Hs888Lu cells assessed as reduction in cell viability measured after 24 hrs by CellTiter-Glo luminescent assay; assay type: cell-based; how it was run: as §1
[4] = target: T2, Inhibitor of nuclear factor kappa-B kinase subunit beta (Homo sapiens) (UniProt O14920); experiment: Inhibition of JRA-031 binding to IKKbeta in TNF-alpha-stimulated human HEK293T cells at 1 uM pretreated with compound for 1 hr followed by labeling with JRA-031 for 1 hr followed by stimulation with TNF-alpha for 1 hr by pull down based mass spectrometry; assay type: cell-based; details: HEK-293T
T2 sequence (whole entry): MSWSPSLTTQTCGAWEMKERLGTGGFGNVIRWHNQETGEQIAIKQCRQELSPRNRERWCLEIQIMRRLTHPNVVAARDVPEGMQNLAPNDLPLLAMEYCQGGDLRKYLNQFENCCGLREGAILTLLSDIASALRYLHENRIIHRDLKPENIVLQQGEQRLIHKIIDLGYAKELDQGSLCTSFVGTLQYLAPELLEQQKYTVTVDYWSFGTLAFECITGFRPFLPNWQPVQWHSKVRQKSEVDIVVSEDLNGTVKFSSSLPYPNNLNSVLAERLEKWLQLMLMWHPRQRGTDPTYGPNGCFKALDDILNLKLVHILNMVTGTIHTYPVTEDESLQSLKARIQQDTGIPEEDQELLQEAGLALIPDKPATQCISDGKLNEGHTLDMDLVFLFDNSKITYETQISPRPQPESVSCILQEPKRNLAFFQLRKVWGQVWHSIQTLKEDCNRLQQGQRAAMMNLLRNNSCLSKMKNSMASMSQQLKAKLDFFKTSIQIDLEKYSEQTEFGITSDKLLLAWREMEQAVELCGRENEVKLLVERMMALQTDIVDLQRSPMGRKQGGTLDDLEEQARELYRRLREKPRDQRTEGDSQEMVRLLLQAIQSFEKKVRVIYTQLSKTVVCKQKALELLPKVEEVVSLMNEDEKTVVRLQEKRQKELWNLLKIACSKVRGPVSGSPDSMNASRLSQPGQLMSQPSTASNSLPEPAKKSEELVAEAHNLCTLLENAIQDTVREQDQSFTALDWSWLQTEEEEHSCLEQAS

[5] = Selectivity index, ratio of IC50 for human Hs888Lu cells to EC50 for human SU-DHL-4 cells measured after 24 hrs by CellTiter-Glo luminescent assay; assay type: toxicity; details: Hs888Lu cells (IC50) versus SU-DHL-4 cells (EC50); how it was run: as §1
[6] = Selectivity index, ratio of IC50 for human Hs888lu cells to EC50 for human HCC1599 cells measured after 24 hrs by CellTiter-Glo luminescent assay; how it was run: as §1
[7] = Cytotoxicity against human Hs895SK cells assessed as reduction in cell viability measured after 24 hrs by CellTiter-Glo luminescent assay; assay type: cell-based; details: Hs 895.Sk; how it was run: as §1
RCK8 = experiment: Cytotoxicity against human RC-K8 cells assessed as reduction in cell viability measured after 24 hrs by CellTiter-Glo luminescent assay; assay type: functional, cell-based; details: RCK8, 24 h; how it was run: as §1
[8] = target: T2, Inhibitor of nuclear factor kappa-B kinase subunit beta (Homo sapiens); experiment: Inhibition of IKKbeta in human HeLa cells assessed as reduction in IL-1 beta-stimulated IKK beta nuclear translocation at 10 uM pretreated with compound for 4 hrs followed by stimulation with IL-1 beta for 1 hr by immunohistochemical staining/confocal microscopy; assay type: cell-based
How it was run: (§2)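 HeLa cells were pretreated with DMSO or test agent for 4 h, then stimulated with IL-1β (or vehicle) for 1 h. NF-κB pathway members were immunostained with AF488-tagged antibodies, nuclei were counterstained with DAPI, and compartmental localization was imaged by confocal microscopy.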

[9] = Cytotoxicity against human Hs578Bst cells assessed as reduction in cell viability measured after 24 hrs by CellTiter-Glo luminescent assay; assay type: cell-based; how it was run: as §1
PSN1 = experiment: Cytotoxicity against human PSN1 cells assessed as reduction in cell viability measured after 24 hrs by CellTiter-Glo luminescent assay; assay type: functional, cell-based; details: PSN1, 24 h; how it was run: as §1
[10] = Selectivity index, ratio of IC50 for human Hs578Bst cells to EC50 for human CA46 cells measured after 24 hrs by CellTiter-Glo luminescent assay; assay type: toxicity; details: Hs578Bst cells (IC50) versus CA46 cells (EC50); how it was run: as §1
[11] = Selectivity index, ratio of IC50 for human HS895SK cells to EC50 for human RC-K8 cells measured after 24 hrs by CellTiter-Glo luminescent assay; how it was run: as §1
[12] = target: T1, Inhibitor of nuclear factor kappa-B kinase subunit alpha (Homo sapiens); experiment: Inhibition of IKKalpha in human HeLa cells assessed as reduction in IL-1 beta-stimulated IKK alpha nuclear translocation at 10 uM pretreated with compound for 4 hrs followed by stimulation with IL-1 beta for 1 hr by immunohistochemical staining/confocal microscopy; assay type: cell-based; how it was run: as §2
[13] = Selectivity index, ratio of IC50 for human HS895SK cells to EC50 for human CA46 cells measured after 24 hrs by CellTiter-Glo luminescent assay; how it was run: as §1

inhibition [2]: Active
inhibition [4]: Active
inhibition [8]: Active
inhibition [12]: Active
Structure (SMILES): C=C1C[C@]23C[C@@]1(O)CC[C@H]2[C@@]12C=CC(=O)[C@@](C)(C(=O)O1)[C@H]2[C@@H]3C(=O)OC
selectivity ratio at 24 h [1]: 500
pIC50 [3]: < 5.00
selectivity ratio at 24 h [5]: 500
Ratio IC50/EC50 [6]: 500
pIC50 [7]: < 5.00
pEC50 (RCK8): > 7.40
pIC50 [9]: < 5.00
pIC50 (PSN1): < 5.00
selectivity ratio at 24 h [10]: 500
Ratio IC50/EC50 [11]: 500
Ratio IC50/EC50 [13]: 500
